Legend:
[1] = folding enthalpy; higher = less favourable; fluorescence melt of hairpins on a sequencing array, two-state fit; settings: sodium 0.088 M
Outline: (§1)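 Hairpins were imaged by Cy3 fluorescence on a sequenced MiSeq flow cell with annealed Cy3 and quencher oligos, in 50 mM Na-HEPES pH 8.0, 25 mM NaCl, in 2.5 °C steps up to 60 °C. Bootstrapped two-state fits of normalised signals gave melting temperature and folding enthalpy. Four replicates were combined by inverse variance, and fitted temperatures were raised by 9.35 °C to match UV melts.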

[2] = melting temperature; fluorescence melt of hairpins on a sequencing array, two-state fit, raised by 9.35 °C to match UV melts; settings: sodium 0.088 M
Outline: as §1

Sequence | folding enthalpy [1] [kcal/mol] | Tm [2] [°C]
GACCTTGGAAACAAGACC (..((((....))))..) | -10.9 | 20
GCGTCGCGAAAGCCCCGC (((..((....))..))) | -19.7 | 43.6
GATCTCAAGAGAGATC ((((((....)))))) | -32.5 | 49.4
GATCCTGCGGAGGATC ((((((....)))))) | -37.1 | 50.3
GCCAGGCGAAAGCGAGGC (((..((....))..))) | -21.1 | 59.4
GGTGCTGGAAACAGCGCC ((.((((....)))).)) | -34.3 | 64.9
GCTTCAGGAAACCGAAGC (((((.(....).))))) | -35.9 | 46.3
TGAGAGAAATCTCA (((((....))))) | -9.57 | 28.2
GCACCCGAAAGGGTTTGC ((((((....)))..))) | -13.2 | 41.6
GTACAGCGAAAGCTCTAC (((.(((....))).))) | -17.3 | 29.5
GCAATTGCGAAAGCATGC (((..(((....)))))) | -14.9 | 40.2
GATCGCTAATGCGATC ((((((....)))))) | -31.4 | 67.1
CGGCAGCGGAAACGCCCG (((..(((....)))))) | -21.7 | 47
GCTCAGGGAAACCCGAGC ((((.((....)).)))) | -35.8 | 51.3
GGAACCGAAAGGTTTTCC ((((((....)))..))) | -12.6 | 35.6
GCGAGCTCGAAAGAGCGC (((..(((....)))))) | -9.24 | 54.9
GTACCGGGAAACTGGTGC (.(((.(....).))).) | -25.9 | 42.4
GAGGCTGGAAACAGCTTC ((.((((....)))).)) | -19.8 | 49
CGCGGATCTCTCCGCG ((((((....)))))) | -51 | 66.8
GATCTGGTCTCAGATC ((((((....)))))) | -43 | 53
GCGCATGGAAACATGTGC ((.((((....)))).)) | -36.5 | 57.1
GCTCACCCGAAAGGGAGC (((..(((....)))))) | -19.4 | 50.2
GGACGGGGAAACCCACCC ((..(((....)))..)) | -10.4 | 26.1
GTAGTCGGAAACGATTAC (((.(((....))).))) | -30.4 | 44.1

Sequence | folding enthalpy [1] [kcal/mol] | Tm [2] [°C]
GCCGTGCGAAAGCCCCGC ((.(.((....)).).)) | -9.26 | 29.3
GGGAACTCGAAAGAGCCC (((..(((....)))))) | -20.3 | 37.8
GTTAACCGAAAGGTAAAC (((.(((....))).))) | -25.2 | 41.9
GATTACGGAAACGTAGTC ((.((((....)))).)) | -25 | 38
GCCTCGCGAAAGCGTTGC ((..(((....)))..)) | -15.7 | 39.9
GGTATCCGAAAGGAACC (((.(((....)))))) | -18.8 | 44.4
GGCAATGGAAACATTACC ((.((((....)))).)) | -26.7 | 37.3
GATCCTTGATAGGATC ((((((....)))))) | -35.4 | 50.5
GCCACAGCGAAAGCTGGC (((..(((....)))))) | -12.5 | 51.9
GATCTCGACGAGATC ((((((...)))))) | -38.9 | 57.4
CGAGTGAAAACTCG (((((....))))) | -24.6 | 54.6
GGAGTACGAAAGTATCC (((.(((....)))))) | -22.7 | 38.5
GCGATGACGAAAGTCCGC (((..(((....)))))) | -20 | 52
GATCTGCAGCCAGATC ((((((....)))))) | -32.6 | 48.9
GCGGACATCCGC ((((....)))) | -22.5 | 56.5
GTACCCGGAAACAGGTAC (((((.(....).))))) | -25.7 | 39.4
GACGCTGGAAACAACGCC (.((.((....)).)).) | -12.6 | 28.2
GACGAAGGAAACTCCGTC ((((.((....)).)))) | -26.2 | 37.7
GGAACCGGAAACAGTTCC (((((.(....).))))) | -28.4 | 40
GTCAACGAAAGTTCCGAC ((((((....)))..))) | -9.76 | 20.9
GCGTGGGTACGC ((((....)))) | -23.9 | 53.9
GCTGGCGAAAGCCGAAGC ((((((....)))..))) | -16.5 | 50.8
GATCGGTCGGCCGATC ((((((....)))))) | -45.8 | 59.4

From the array DNA melting data of Ke et al. (doi:10.1101/2024.01.08.574731)
